ChEMBL document CHEMBL4138288, “Crispenes F and G, cis-Clerodane Furanoditerpenoids from Tinospora crispa, Inhibit STAT3 Dimerization” (J Nat Prod, 2018)

How the values were obtained:
MDA-MB-231 = assay: Cytotoxicity against human MDA-MB-231 cells assessed as reduction in cell viability after 24 hrs by MTT assay; type: functional, cell-based; settings: MDA-MB-231, 24 h
Outline: (§1)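 Cells kept at 37 °C, 5% CO2. MDA-MB-231 were grown in DMEM with 10% FBS, 2 mM L-glutamine, NEAA and pen-strep, seeded at 2500 cells/well. A4 were grown in RPMI 1640 with 10% FBS and pen-strep, seeded at 5000 cells/well. WI-38 were grown in DMEM with 10% FBS, seeded at 5000 cells/well. Plates rested 24 h before compound was added in triplicate. MTT absorbance was read at 570 nm.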

WI-38 = assay: Cytotoxicity against human WI38 cells assessed as reduction in cell viability at 100 uM after 24 hrs by MTT assay; type: cell-based; settings: wi-38, 24 h; outline: as §1
[1] = Inhibition of unphosphorylated STAT3 beta dimerization (unknown origin) expressed in Escherichia coli BL21 Rosetta cells after 5 mins by fluorescence polarization assay; set-up: species or system Homo sapiens
Outline: (§2)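 Unphosphorylated STAT3βtc was expressed in E. coli with IPTG induction overnight at 21 °C, then purified by ion exchange. In PBS pH 7.4, 350 nM protein was mixed with 10 nM FAM-pYLPQTV (final). Base polarization was read, inhibitor was added, the plate was shaken 5 min and read again. % inhibition = (X−Y)/X×100, each term corrected for free probe.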

[2] = Cytotoxicity against human A4 cells assessed as reduction in cell viability after 24 hrs by MTT assay; type: functional, cell-based; outline: as §1
Homo sapiens [3] = species on record: Homo sapiens; assay: Inhibition of unphosphorylated STAT3 beta dimerization (unknown origin) expressed in Escherichia coli BL21 Rosetta cells at 100 uM after 5 mins by fluorescence polarization assay relative to STA-21
Homo sapiens [4] = species on record: Homo sapiens; assay: Inhibition of unphosphorylated STAT3 beta dimerization (unknown origin) expressed in Escherichia coli BL21 Rosetta cells at 100 uM after 5 mins by fluorescence polarization assay relative to pYLKTKF
Outline: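 Same STAT3βtc/FAM-pYLPQTV polarization displacement setup: 350 nM protein, 10 nM probe, PBS pH 7.4, 5 min after addition. Ligand tested at 100 μM. Its % inhibition (B) was expressed as B/A×100, where A is the % inhibition from 100 μM […], taken as 100%.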

[5] = Inhibition of FAM-pYLPQTV binding to unphosphorylated STAT3 beta (unknown origin) expressed in Escherichia coli BL21 Rosetta cells after 5 mins by fluorescence polarization assay; set-up: species or system Homo sapiens; outline: as §2

| Structure (SMILES) | IC50 (MDA-MB-231) [µM] | Activity (WI-38) | IC50 [1] [µM] | IC50 [2] [µM] | inhibition (Homo sapiens [3]) [%] | inhibition (Homo sapiens [4]) [%] | IC50 [5] [µM] |
| --- | --- | --- | --- | --- | --- | --- | --- |
| C[C@@]1(CC(O)c2ccoc2)C(C(=O)O)=CC[C@]2(C)[C@H]1[C@H]1C=C[C@@]2(O)C(=O)O1 (stereo not given in full) | 7.8 | Non-Toxic | 17 | > 10 | 130 | 72 | 17 |
| C[C@H]1C[C@H]2OC(=O)[C@@]34O[C@@H]3CC[C@@H]([C@]1(C)CCC1=CCOC1=O)[C@@]24C | 5.4 | – | – | – | – | – | – |
| COC(=O)C1=C[C@H](O)C[C@H]2[C@@]1(C)C=C[C@](O)(C(=O)O)[C@@]2(C)CC(OC(C)=O)c1ccoc1 (stereo not given in full) | 10 | Non-Toxic | 42 | > 10 | 119 | 60 | 42 |
